# Test results: the array DNA melting data of Ke et al. (doi:10.1101/2024.01.08.574731)
# What was measured:
# [1] = melting temperature; fluorescence melt of hairpins on a sequencing array, two-state fit, raised by 9.35 °C to match UV melts; settings: sodium 0.088 M
# Method in brief: (§1)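 Hairpins were imaged by Cy3 fluorescence on a sequenced MiSeq flow cell with annealed Cy3 and quencher oligos, in 50 mM Na-HEPES pH 8.0, 25 mM NaCl, in 2.5 °C steps up to 60 °C. Bootstrapped two-state fits of normalised signals gave melting temperature and folding enthalpy. Four replicates were combined by inverse variance, and fitted temperatures were raised by 9.35 °C to match UV melts.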
# [2] = folding enthalpy; higher = less favourable; fluorescence melt of hairpins on a sequencing array, two-state fit; settings: sodium 0.088 M
# Method in brief: as §1
Sequence,Tm [1] [°C],folding enthalpy [2] [kJ/mol]
GATCCAATTTGGATC ((((((...)))))),51.1,-166
GCGTAGCGAAAGCTTCGC (((.(((....))).))),55,-152
GATACAGAAATGTATC ((((((....)))))),44.8,-127
GATCGAGCCTCGATC ((((((...)))))),52.8,-146
GCTTTAGAAATAAAGC ((((((....)))))),45.1,-132
GAGGTAGGAAACTGCCTC ((((.((....)).)))),49.9,-155
ATGGTGAAAACCAT (((((....))))),47.1,-90.4
GATGCCGAAAGGCCTATC ((((((....)))..))),24,-27.9
GGACTTGGAAACAAGCCC ((.((((....)))).)),46.1,-130
GAGTTTGGAAACAAACCC (.(((((....))))).),37.3,-77.4
GGCAAGGGAAACCTTGCC (((((((....))))))),67.8,-138
GATGCACGAAAGTGATC (((.(((....)))))),36.6,-56.9
GCCATTTCGAAAGAAGGC (((..(((....)))))),33.1,-105
GTCGTCGAAAGACTGAC ((((((....))).))),47.5,-81
GATCGCTATCGCGATC ((((((....)))))),67.1,-154
GGTCAAACGAAAGTTACC (((..(((....)))))),30.3,-63.3
GATCTAAGCTTAGATC ((((((....)))))),47.5,-224
GTGGTCGAAAGACGACAC ((((((....)))..))),47.2,-64.3
GTTCGAGGAAACCCGAAC (((((.(....).))))),47,-125
GCGTCTGCGAAAGCACGC (((..(((....)))))),52.3,-77.4
GGGATGGGAAACCGTCTC (.((.((....)).)).),36.6,-109
GGACAAGGAAACTTGCCC ((.((((....)))).)),43,-84.8
GATCGCGAAAGCGTGATC ((((((....)))..))),42.8,-59.7

Sequence,Tm [1] [°C],folding enthalpy [2] [kJ/mol]
GCAGCCCGAAAGGGTGC (((.(((....)))))),64.4,-86.1
GCGGTAACCCGC ((((....)))),54.2,-116
GCTCCAACGAAAGTTAGC (((..(((....)))))),27.9,-49.4
GATCTCACTAGAGATC ((((((....)))))),54.3,-171
GCCTGTCGAAAGACTGGC (((.(((....))).))),61.2,-164
GATCCGGACTCGGATC ((((((....)))))),59.2,-207
GGGGGTGGAAACGCTCCC (((.(.(....).).))),47.1,-108
GCTATCGAAAGATCTAGC ((((((....)))..))),26.1,-49.2
GAGGTTGAAAAACCTC ((((((....)))))),58.2,-136
GATCAGCGCACTGATC ((((((....)))))),52.5,-169
GGTAGCGAAAGCTTTACC ((((((....)))..))),34.4,-65.7
GATCAGTAACCTGATC ((((((....)))))),47.4,-116
GGGGCGGGAAACCACCCC ((((.((....)).)))),55,-218
GCGGCAACCGC ((((...)))),51.7,-98.1
GGGTTAGGAAACTAGCCC (((.(((....))).))),49,-102
GGAATTCGAAAGAAGTCC (((.(((....))).))),49.2,-157
GCCCCGCGAAAGCCGGGC ((((.((....)).)))),66.4,-76.4
GATCGGCCAGCCGATC ((((((....)))))),65.9,-154
GATCAGGGTACTGATC ((((((....)))))),55.5,-171
GTATAACGAAAGTTGTAC (((.(((....))).))),45.5,-119
GATGTGGGAAACCATGTC ((..(((....)))..)),34.9,-136
GCTAGGGGAAACCTTGGC ((.(.((....)).).)),34.4,-99.7
GTACTCTCGAAAGAGTAC (((..(((....)))))),52.5,-154

Sequence,Tm [1] [°C],folding enthalpy [2] [kJ/mol]
GTCATCGGAAACGATGAC (((((((....))))))),67.8,-167
GCTGGCGAAAGCCTTAGC ((((((....)))..))),44.4,-63.3
GCGCTCGGAAACAAGCGC (((((.(....).))))),55.9,-196
GCTGGCGAAAGCCGCAGC ((((((....)))..))),52.4,-54.1
GCCCACGAAAGTGTAGGC ((((((....)))..))),52.8,-103
GCAGGCGAAAGCCGTTGC ((((((....)))..))),53.7,-52.6
GGACACGAAAGTGTTTCC ((((((....)))..))),38,-48
GTTGCGTCGAAAGACAAC (((..(((....)))))),30.3,-57.9
GTAAAACGAAAGTTATAC (((.(((....))).))),31.6,-61.9
GCGTCCGAAAGGAATCGC ((((((....)))..))),47.8,-94.3
GAAATGGGAAACTATTTC (((((.(....).))))),33.7,-96.1
GATGACGGAAACGTCGTC ((.((((....)))).)),52.8,-181
GGTTTCGAAAGAACGACC ((((((....)))..))),29.6,-60.4
GGGAGGGCGAAAGCCCCC (((..(((....)))))),55.3,-44.4
GTTTGCGAAAGCAATAAC ((((((....)))..))),34.5,-52.7
GCGTTCGGAAACGAACAC (.(((((....))))).),45.5,-57.3
GTCGTCCCGAAAGGGGAC (((..(((....)))))),45.1,-48.7
GTCAGTGGAAACGCTGAC (((((.(....).))))),54.2,-169
GATCAGTGCCCTGATC ((((((....)))))),49.9,-125
GGAAGCGGAAACACTTCC (((((.(....).))))),44.3,-138
GCGGTGCGAAAGCGCTGC ((.(.((....)).).)),66.9,-90.5
GACGCGGGAAACTGCGTC (((((.(....).))))),64,-147
GATCATTCTATGATC ((((((...)))))),50.7,-141
